# Like-named read-outs stand apart in the source and are kept apart here.
# How the values were obtained:
# KB cells [1] = test: Real-time cell proliferation; assay type: cell-based, human; conditions: 20 µM COH29, 20 µM Gem or 1 mM HU
# Outline: (§1)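 Cell proliferation was followed by real-time electronic cell sensing (RT-CES, W200 16X) with 2,500 cells seeded per well. From 24 h after seeding, the cell index was recorded every half hour for 120 hours. Quadruplicate samples were used, and traces show the mean of 4 replicates.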
# KB-Gem cells [2] = test: 72 h viability assay, gemcitabine-resistant KB clone; assay type: cell-based; conditions: Homo sapiens, read-out: IC50, toxicity assay
# Outline: (§2)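 72 h MTS viability test (CellTiter 96 AQueous) on 10 replicate wells per condition, following the kit instructions. IC50 is the concentration that lowers viability to 50% of the DMSO control. KB cells were grown in RPMI 1640 with 10% FBS and 1% penicillin-streptomycin at 37°C in humidified 5% CO2. KB-HURs and KB-Gem are KB-derived resistant clones.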
# KB cells [3] = test: 72 h MTS viability assay, KB cells; assay type: cell-based, human
# Outline: as §2
# MOLT-4 tumor xenograft = MOLT-4 tumor xenograft in mice; assay type: in vivo, mouse; conditions: twice-daily oral dosing 50 mg/kg and 100 mg/kg, Day 12
# Outline: (§3)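 Female NSG (NOD/SCID/IL2Rgamma null) mice, 8–10 weeks old, received 5×10^6 MOLT-4 or TOV-112D cells subcutaneously in the right flank. Tumour volume was taken as 0.5×l×w2. Once tumours reached about 70 mm3, test compound in 30% solutol was given daily by gavage on a one- or two-dose schedule. Mice were sacrificed on day 28 after implantation; 4 animals/group, mean ± SD.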
# [4] = biological target: T1, C-terminal truncated hRRM2 (Homo sapiens, UniProt P31350); test: Surface plasmon resonance, C-terminal truncated hRRM2; assay type: binding; conditions: 0.0 – 50.0 µM compound
# T1 sequence (P31350 1-348 limits assumed): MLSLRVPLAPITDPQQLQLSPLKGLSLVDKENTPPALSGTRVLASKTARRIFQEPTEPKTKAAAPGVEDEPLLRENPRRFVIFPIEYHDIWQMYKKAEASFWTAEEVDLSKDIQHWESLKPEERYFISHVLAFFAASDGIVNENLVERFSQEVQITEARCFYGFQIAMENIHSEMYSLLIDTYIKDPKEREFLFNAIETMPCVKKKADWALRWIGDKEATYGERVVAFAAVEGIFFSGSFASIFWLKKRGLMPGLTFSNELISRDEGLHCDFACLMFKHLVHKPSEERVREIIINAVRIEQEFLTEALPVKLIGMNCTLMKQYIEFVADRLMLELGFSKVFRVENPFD
# Outline: (§4)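 Surface plasmon resonance on a Biacore […], with full-length or C-terminally truncated hRRM2 immobilised on CM4 sensor chips. Test compound was injected at 0.0–50.0 µM and binding was read from sensorgrams.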
# recombinant hRRM2/hRRM1 = biological target: T2, recombinant hRRM2/hRRM1 (Homo sapiens, UniProt P31350); test: [3H] CDP reduction assay, recombinant hRRM2/hRRM1; assay type: biochemical
# T2 sequence (P31350 1-389): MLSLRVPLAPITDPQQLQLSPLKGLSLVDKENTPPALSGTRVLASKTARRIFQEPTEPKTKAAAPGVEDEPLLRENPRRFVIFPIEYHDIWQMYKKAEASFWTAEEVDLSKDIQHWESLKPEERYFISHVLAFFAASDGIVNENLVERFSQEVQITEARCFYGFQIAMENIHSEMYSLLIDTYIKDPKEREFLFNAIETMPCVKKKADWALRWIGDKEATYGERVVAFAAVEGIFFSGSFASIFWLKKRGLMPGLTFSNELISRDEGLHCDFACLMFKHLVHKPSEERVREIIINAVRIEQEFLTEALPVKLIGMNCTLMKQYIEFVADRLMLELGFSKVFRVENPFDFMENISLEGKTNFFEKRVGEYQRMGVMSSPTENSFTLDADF
# [5] = system: dNTP pools in MOLT-4 tumor xenografts; test: Intratumoral dNTP pools of MOLT-4 tumor xenografts; assay type: in vivo, mouse; conditions: MOLT-4 xenografts, treated vs. control
# KB cells [6] = test: Cell cycle and apoptosis by flow cytometry, KB cells; assay type: cell-based, human
# Outline: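 After 48 h of treatment, KB cells were analysed on a FACScalibur flow cytometer. Propidium iodide staining gave cell-cycle distribution and Annexin V signal gave apoptosis.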
# [7] = biological target: T3, endogenously expressed RNR in KB cells (Homo sapiens, UniProt P31350); test: RNR activity in cell lysates of KB cells; assay type: cell-based; conditions: 24 h incubation, 10 µM
# T3 sequence (P31350 1-389): T2 sequence (P31350 1-389)
# [8] = Pharmacokinetics in mice, HPLC-MS/MS of plasma; assay type: in vivo, mouse
# Outline: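 Mice received 800 mg/kg test compound orally or intravenously. Plasma levels were measured by HPLC-tandem mass spectrometry (Agilent 1100 capillary LC with triple-quadrupole MS). Oral bioavailability was derived by comparison with the intravenous route.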
# [9] = biological target: T4, immobilized full-length hRRM2 (Homo sapiens, UniProt P31350); test: Surface plasmon resonance, immobilized full-length hRRM2; assay type: binding; conditions: 0.0 – 50.0 µM compound
# T4 sequence (P31350 1-389): T2 sequence (P31350 1-389)
# Outline: as §4
# Tolerability in mice = assay type: in vivo; conditions: up to a daily dose of 500 mg/kg
# [10] = system: hRRM2 protein level in KB cells; test: Western blot of hRRM2 protein level, KB cells; assay type: cell-based, human; conditions: 20 µM
# Outline: (§5)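 KB and TOV-112D cells were treated with 20 µM test compound for a series of times. Lysates were western blotted for hRRM2, with β-actin as loading control.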
# [11] = system: NCI broad panel of 60 human cancer cell lines; test: NCI 60 human cancer cell line panel, MTT cytotoxicity; assay type: cell-based; conditions: 10 µM
# RRM1-RRM2 interaction = biological target: T5, RRM1-RRM2 interaction (Homo sapiens, UniProt P31350); assay type: binding
# T5 sequence (P31350 1-389): T2 sequence (P31350 1-389)
# Outline: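 Surface plasmon resonance on a Biacore […] with hRRM2 immobilised on a CM4 chip. hRRM1 (0–1 µM) binding was first confirmed and a KD derived. A fixed 0.5 µM hRRM1 was then co-injected with test compound at 0–50 µM, and sensorgrams were read.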
# [12] = system: hRRM2 protein level in TOV-112D cells; test: Western blot of hRRM2 protein level, TOV-112D cells; assay type: cell-based, human; conditions: 20 µM
# Outline: as §5
# [13] = system: dNTP pools in MOLT-4 cells; test: dNTP pools in MOLT-4 cells; assay type: cell-based, human; conditions: 10 µM, by 24 h
# Outline: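 MOLT-4 cells were exposed to 10 µM test compound or left untreated (control). dATP, dCTP and dGTP levels were measured after 4, 8 and 24 h.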
# NHDF cells = test: 72 h viability assay, normal dermal fibroblasts; assay type: cell-based; conditions: Homo sapiens, read-out: IC50, viability
# [14] = biological target: T6, RNR in MOLT-4 tumor xenografts (Homo sapiens, UniProt P31350); test: RNR activity in extracts of MOLT-4 tumor xenografts; assay type: in vivo, mouse; conditions: mice treated for 12 days, 100 mg/kg
# T6 sequence (P31350 1-389): T2 sequence (P31350 1-389)
# Outline: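 RNR activity was measured in extracts of subcutaneous MOLT-4 xenografts from NSG mice dosed orally for 12 days with vehicle (solutol-15) or 100 mg/kg test compound.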
# KB-HURs cells [15] = test: 72 h viability assay, HU-resistant KB clone; assay type: cell-based, human
# Outline: as §2
# TOV-112D tumor xenograft = TOV-112D tumor xenograft in mice; assay type: in vivo, mouse; conditions: 200, 300, or 400 mg/kg/day oral, 7 days
# Outline: as §3
# KBHURs cells = test: Real-time cell proliferation; assay type: cell-based, human; conditions: COH29 2–250 µM
# Outline: as §1
# KB-Gem cells [16] = test: Real-time cell proliferation; assay type: cell-based, human; conditions: COH29 2–250 µM
# KB-HURs cells [17] = conditions: cited from earlier work
# [18] = patients; cited from earlier work
# [19] = Homo sapiens, KB, read-out: IC50, cell proliferation/viability
# [20] = female, Balb/c nude, mouse, plasma, po, 800 mg/kg
smiles,measurement,setting,value
"Nc1ccn([C@@H]2O[C@H](CO)[C@@H](O)C2(F)F)c(=O)n1 [Gem, gemcitabine]",real-time KB cell growth after addition at 24 h,KB cells [1],cell growth continued
same,IC50,KB-Gem cells [2],1000 µM
same,IC50,KB cells [3]; [19],9 µM
"O=C(Nc1nc(-c2ccc(O)c(O)c2)c(-c2ccccc2)s1)c1ccc(O)c(O)c1 [COH29, N-(4–(3,4-dihydroxyphenyl)-5-phenylthiazol-2-yl)-3,4-dihydroxybenzamide]",MOLT-4 tumor xenograft growth,MOLT-4 tumor xenograft,dose-dependent inhibition
same,binding after removal of 41 C-terminal amino acids from hRRM2,[4],greatly decreased
same,IC50,recombinant hRRM2/hRRM1,16 µM
same,intratumoral dNTP pools,[5],decreased
same,apoptosis,KB cells [6],underwent apoptosis
same,cell cycle distribution,KB cells [6]; 48 h treatment,arrested at S-phase
same,decrease of endogenously expressed RNR activity,[7],approximately 50%
same,real-time KB cell growth after addition at 24 h,KB cells [1],essentially halted
same,peak plasma concentration,"[8]; PO 800 mg/kg in 30% solutol, female Balb/c nude mice",10 µM
same,Tmax,[8]; [20],30 min
same,concentration at 24 h,[8]; [20],~200 nM
same,interaction with immobilized full-length hRRM2 (sensorgram),[9],dose-dependent interaction
same,"tolerability, side effects",Tolerability in mice,no appreciable side effects
same,hRRM2 protein level,[10],unaffected
same,cytotoxicity in NCI 60 panel,[11],Impressive inhibition of most of the cancer cell lines
same,effect on RRM1-RRM2 binding,"RRM1-RRM2 interaction; 0.5 µM RRM1, 0 – 50 µM compound",interfered with RRM1-RRM2 binding in a dose-dependent manner
same,effect on RRM1-RRM2 interaction at low dose,"RRM1-RRM2 interaction; 12.5 µM compound, 0.5 µM RRM1",enhanced RRM1-RRM2 interaction
same,effect on RRM1-RRM2 complex at higher dose,"RRM1-RRM2 interaction; > 25µM compound, 0.5 µM RRM1",disrupted the complex
same,hRRM2 protein level,[12],unaffected
same,IC50,KB-Gem cells [2],8 µM
same,"levels of dATP, dCTP and dGTP",[13],all pools were greatly decreased
same,IC50,NHDF cells,82 µM
same,RNR activity in extracts of MOLT-4 tumor xenografts,[14],dramatically lower
same,IC50,"KB-HURs cells [15]; Homo sapiens, read-out: IC50, toxicity assay",8 µM
same,IC50,KB cells [3]; [19],8 µM
same,TOV-112D tumor xenograft growth,TOV-112D tumor xenograft,dose-dependent inhibition
same,real-time growth of KBHURs,KBHURs cells,remained sensitive
same,real-time growth of KB-Gem,KB-Gem cells [16],cytotoxic activity is strong and is unaffected by Gem resistance
"NC(=O)NO [HU, hydroxyurea]",real-time KB cell growth after addition at 24 h,KB cells [1],cell growth continued
same,IC50,"KB-HURs cells [15]; read-out: IC50, toxicity assay, KB-HURs",320 µM
same,IC50,"KB cells [3]; read-out: IC50, cell proliferation/viability, KB cells",180 µM
"NC(=S)NN=Cc1ncccc1N [3-AP, 3-aminopyridine-2-carboxaldehyde thiosemicarbazone]",activity in KBHURs,KB-HURs cells [17],active
same,toxicities reported from the phase I trial,[18],"hypoxia, respiratory distress, and methemoglobulinemia"

# Source: article PMC3823501 (Cancer research, 2013)
